Experimental data: ChEMBL document CHEMBL1123830, “gamma-Aminobutyric acid esters. 3. Synthesis, brain uptake, and pharmacological properties of C-18 glyceryl lipid esters of GABA with varying degree of unsaturation” (J Med Chem, 1987)

Columns and labels:
[1] = Partition coefficient in octanol/water system was determined; assay type: physicochemical
Mus musculus [2] = assay: Tested for the quanitity of [14C]-labeled (radioactivity) compound taken up into the liver following subcutaneous injection at a 41 mg/kg; assay type: functional
In short: (§1)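 Male Balb-c mice (20 ± 2 g) received ¹⁴C-labeled lipid (label on the GABA portion) sc, as diacetate salt or free amine, in 15% propylene glycol in water. Killed at 5 min; brain and liver weighed and homogenized in SDS/EDTA phosphate buffer (pH 7.6), then scintillation counted. nmol/g computed from total radioactivity. BPI = ([brain]/[liver]) × 100. Mean ± SD of three, or two, measurements.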

[3] = Ratio of the amount in brain as a percent of that present in liver at 5 min is expressed as Brain penetration index (BPI); assay type: functional; in short: as §1
[4] = Brain-uptake index (BUI) was determined for the compound in rat; assay type: functional
In short: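 Rat carotid bolus: male Sprague-Dawley rats (200-300 g) under deep Nembutal anesthesia received a 0.15-mL bolus of ³H2O plus ¹⁴C-labeled compound in 0.01 M HEPES (pH 7.4) into the right carotid artery. Decapitated 5 s later; ipsilateral forebrain homogenized in SDS/urea/EDTA/phosphate buffer (pH 7.4). Duplicate aliquots counted by scintillation, corrected for quench and spillover. BUI = (¹⁴C/³H cpm) brain / (¹⁴C/³H cpm) injectate. Values uncorrected.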

Mus musculus [5] = assay: Tested for the quanitity of [14C]-labeled (radioactivity) compound taken up into the brain following subcutaneous injection at a 41 mg/kg; assay type: functional; in short: as §1
[6] = Partition coefficient in octanol/water system was determined using [14C]-labeled compounds.; assay type: physicochemical
Mus musculus [7] = assay: Percentage decrease in general motor activity with respect to vehicle-injected control in mice at a dose of 30 mg/kg after ip administration; assay type: functional; conditions: route intraperitoneal
Mus musculus [8] = assay: Tested for the quanitity of [14C]-labeled (radioactivity) compound taken up into the liver following subcutaneous injection; assay type: functional
Mus musculus [9] = assay: Tested for the quanitity of [14C]-labeled (radioactivity) compound taken up into the brain following subcutaneous injection; assay type: functional
Mus musculus [10] = assay: Tested for the quanitity of [14C]-labeled (radioactivity) compound taken up into the brain following subcutaneous injection at a 44 mg/kg; assay type: functional; in short: as §1
Mus musculus [11] = assay: Tested for the quanitity of [14C]-labeled (radioactivity) compound taken up into the liver following subcutaneous injection at a 44 mg/kg; assay type: functional; in short: as §1
Mus musculus [12] = assay: Tested for the quanitity of [14C]-labeled (radioactivity) compound taken up into the liver following subcutaneous injection at a 100 mg/kg; assay type: functional
Mus musculus [13] = assay: Tested for the quanitity of [14C]-labeled (radioactivity) compound taken up into the brain following subcutaneous injection at a 100 mg/kg; assay type: functional
Mus musculus [14] = assay: Tested for the quanitity of [14C]-labeled (radioactivity) compound taken up into the brain following subcutaneous injection at a 40 mg/kg; assay type: functional; in short: as §1
Mus musculus [15] = assay: Tested for the quanitity of [14C]-labeled (radioactivity) compound taken up into the liver following subcutaneous injection at a 40 mg/kg; assay type: functional; in short: as §1
Mus musculus [16] = assay: Tested for the quanitity of [14C]-labeled (radioactivity) compound taken up into the brain following subcutaneous injection at a 36 mg/kg; assay type: functional; in short: as §1
Mus musculus [17] = assay: Tested for the quanitity of [14C]-labeled (radioactivity) compound taken up into the liver following subcutaneous injection at a 36 mg/kg; assay type: functional; in short: as §1
Mus musculus [18] = assay: Tested for the quanitity of [14C]-labeled (radioactivity) compound taken up into the liver following subcutaneous injection t a 54 mg/kg; assay type: functional; in short: as §1
Mus musculus [19] = assay: Tested for the quanitity of [14C]-labeled (radioactivity) compound taken up into the brain following subcutaneous injection at a 54 mg/kg; assay type: functional; in short: as §1

Row | Structure (SMILES) | BPI [3] | BUI [4] | K [6] | Decrease (Mus musculus [7]) | other results
1 | CCCCC/C=C/C/C=C/CCCCCCCC(=O)OCC(COC(=O)CCCN)OC(=O)CCCN (stereo in doubt; 3c (L2G2)) | 97% | 25.9 | – | – | K [1]: 4.2; Activity (Mus musculus [2]): 8 nM/g; Activity (Mus musculus [5]): 7.74 nM/g
2 | NCCCC(=O)O [GAMMA-AMINOBUTYRIC ACID] | 0.96% | 2 | 0.004 | 62.1% | Activity (Mus musculus [8]): 4.2 nM/g; Activity (Mus musculus [9]): 0.041 nM/g
3 | CCCCCCCCCCCCCCCCCC(=O)OCC(COC(=O)CCCN)OC(=O)CCCN (stereo unspecified) | 28% | 45.1 | 8.6 | 62.1% | Activity (Mus musculus [10]): 1.89 nM/g; Activity (Mus musculus [11]): 6.92 nM/g
4 | CC/C=C/C/C=C/C/C=C/CCCCCCCC(=O)OCC(COC(=O)CCCN)OC(=O)CCCN (stereo in doubt) | 75% | 31.5 | – | – | K [1]: 2.13; Activity (Mus musculus [12]): 3.79 nM/g; Activity (Mus musculus [13]): 2.81 nM/g
5 | CC/C=C/C/C=C/C/C=C/CCCCCCCC(=O)OCC(COC(=O)CCCN)OC(=O)CCCN (stereo in doubt; 3d) | 15% | – | – | 82.6% | Activity (Mus musculus [14]): 1.07 nM/g; Activity (Mus musculus [15]): 7.86 nM/g
6 | CCCCCCCC/C=C/CCCCCCCC(=O)OCC(COC(=O)CCCN)OC(=O)CCCN (stereo unspecified) | 17% | 53.2 | 6 | 74% | Activity (Mus musculus [16]): 1.07 nM/g; Activity (Mus musculus [17]): 6.32 nM/g
7 | CCCCC/C=C/C/C=C/CCCCCCCC(=O)OCC(COC(=O)CCCN)OC(=O)CCCN (stereo in doubt; 3c) | 14% | – | – | 89.3% | Activity (Mus musculus [18]): 9.19 nM/g; Activity (Mus musculus [19]): 1.32 nM/g
